Reference: ChEMBL document CHEMBL1240435, “Synthesis of some 3-substituted amino-4,5-tetramethylene thieno[2,3-d][ 1,2,3]-triazin-4(3H)-ones as potential antimicrobial agents” (2010)
Values after ≈ are worked out from the molar mass of the structure shown.

Experiments:
Aspergillus niger [1] = experiment: Antifungal activity against Aspergillus niger after 48 hrs by tube dilution method; format: functional
Candida albicans [2] = experiment: Antifungal activity against Candida albicans at 50 ug/ml after 48 hrs by agar cup diffusion method; format: functional; conditions: read-out: IZ
Salmonella typhi [3] = experiment: Antibacterial activity against Salmonella typhi after 24 hrs by tube dilution method; format: functional, Salmonella enterica subsp. enterica serovar Typhi; conditions: Salmonella enterica
Staphylococcus aureus [4] = experiment: Antibacterial activity against Staphylococcus aureus at 50 ug/ml after 24 hrs by agar cup diffusion method; format: functional; conditions: read-out: IZ
Method in brief: (§1)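 Compounds dissolved in DMF. A fresh bacterial subculture in isotonic NaCl was mixed into sterile assay medium at 40–45 °C and poured into Petri dishes. Test solution went into marked wells. Plates stood 5 min, were covered for 1 h, then incubated at 37 °C for 24 h. Inhibition zones were measured as the average of three readings.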

Cryptococcus neoformans [5] = experiment: Antifungal activity against Cryptococcus neoformans after 48 hrs by tube dilution method; format: functional
Staphylococcus aureus [6] = experiment: Antibacterial activity against Staphylococcus aureus after 24 hrs by tube dilution method; format: functional
[7] = system: Staphylococcus epidermidis; experiment: Antibacterial activity against Staphylococcus epidermidis after 24 hrs by tube dilution method; format: functional
[8] = system: Staphylococcus epidermidis; experiment: Antibacterial activity against Staphylococcus epidermidis at 50 ug/ml after 24 hrs by agar cup diffusion method; format: functional; conditions: read-out: IZ; method in brief: as §1
Cryptococcus neoformans [9] = experiment: Antifungal activity against Cryptococcus neoformans at 50 ug/ml after 48 hrs by agar cup diffusion method; format: functional; conditions: read-out: IZ
Escherichia coli [10] = experiment: Antibacterial activity against Escherichia coli after 24 hrs by tube dilution method; format: functional
Salmonella typhi [11] = experiment: Antibacterial activity against Salmonella typhi at 50 ug/ml after 24 hrs by agar cup diffusion method; format: functional, Salmonella enterica subsp. enterica serovar Typhi; conditions: Salmonella enterica, read-out: IZ
Method in brief: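 Agar cup diffusion against an ATCC or IMTECH standard strain. The test compound is dissolved in DMF. A fresh bacterial subculture in isotonic NaCl is mixed into sterile medium at 40–45 °C and poured into plates. Solution is added to marked wells, left 5 min, then covered 1 h. Plates are incubated at 37 °C for 24 h. The inhibition zone is the mean of three readings, with ampicillin as reference.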

Candida albicans [12] = experiment: Antifungal activity against Candida albicans after 48 hrs by tube dilution method; format: functional
Aspergillus niger [13] = experiment: Antifungal activity against Aspergillus niger at 50 ug/ml after 48 hrs by agar cup diffusion method; format: functional; conditions: read-out: IZ
Escherichia coli [14] = experiment: Antibacterial activity against Escherichia coli at 50 ug/ml after 24 hrs by agar cup diffusion method; format: functional; conditions: read-out: IZ; method in brief: as §1

Row | Compound | MIC (Aspergillus niger [1]) [µg/mL] | zone of inhibition at 50 µg/mL (Candida albicans [2]) [mm] | MIC (Salmonella typhi [3]) [µg/mL] | zone of inhibition at 50 µg/mL (Staphylococcus aureus [4]) [mm] | MIC (Cryptococcus neoformans [5]) [µg/mL] | MIC (Staphylococcus aureus [6]) [µg/mL] | MIC [7] [µg/mL] | zone of inhibition at 50 µg/mL [8] [mm] | zone of inhibition at 50 µg/mL (Cryptococcus neoformans [9]) [mm] | MIC (Escherichia coli [10]) [µg/mL] | zone of inhibition at 50 µg/mL (Salmonella typhi [11]) [mm] | MIC (Candida albicans [12]) [µg/mL] | zone of inhibition at 50 µg/mL (Aspergillus niger [13]) [mm] | zone of inhibition at 50 µg/mL (Escherichia coli [14]) [mm]
1 | O=c1c2c3c(sc2nnn1-c1ccc(F)c(Cl)c1)CCCC3 | 25 (≈ 74.5 µM) | 7 | 12.5 (≈ 37.2 µM) | 26 | 50 (≈ 149 µM) | 12.5 (≈ 37.2 µM) | 12.5 (≈ 37.2 µM) | 24 | 8 | 25 (≈ 74.5 µM) | 20 | 37.5 (≈ 112 µM) | 10 | 24
2 | CCn1nnc2sc3c(c2c1=O)CCCC3 | 37.5 (≈ 159 µM) | 5 | 37.5 (≈ 159 µM) | 18 | 125 (≈ 531 µM) | 37.5 (≈ 159 µM) | 37.5 (≈ 159 µM) | 16 |  | 50 (≈ 212 µM) | 16 | 50 (≈ 212 µM) | 6 | 16
3 | Cn1nnc2sc3c(c2c1=O)CCCC3 | 37.5 (≈ 169 µM) | 4 | 37.5 (≈ 169 µM) | 16 | 125 (≈ 565 µM) | 37.5 (≈ 169 µM) | 37.5 (≈ 169 µM) | 18 |  | 50 (≈ 226 µM) | 14 | 50 (≈ 226 µM) | 6 | 12
4 | CC1(C)S[C@@H]2[C@H](NC(=O)[C@H](N)c3ccccc3)C(=O)N2[C@H]1C(=O)O [AMPICILLIN] |  |  | 6.25 (≈ 17.9 µM) | 40 |  | 0.5 (≈ 1.43 µM) | 1.56 (≈ 4.46 µM) | 36 |  | 4 (≈ 11.4 µM) | 26 |  |  | 28
5 | O=c1c2c3c(sc2nnn1-c1ccccc1Cl)CCCC3 | 12.5 (≈ 39.3 µM) | 8 | 12.5 (≈ 39.3 µM) | 30 | 50 (≈ 157 µM) | 12.5 (≈ 39.3 µM) | 12.5 (≈ 39.3 µM) | 30 | 9 | 25 (≈ 78.7 µM) | 20 | 25 (≈ 78.7 µM) | 14 | 24
6 | O=c1c2c3c(sc2nnn1-c1ccccc1)CCCC3 | 37.5 (≈ 132 µM) | 4 | 37.5 (≈ 132 µM) | 20 | 125 (≈ 441 µM) | 25 (≈ 88.2 µM) | 25 (≈ 88.2 µM) | 17 |  | 37.5 (≈ 132 µM) | 12 | 50 (≈ 176 µM) | 6 | 12
7 | O=c1c2c3c(sc2nnn1-c1ccc(Cl)cc1)CCCC3 | 12.5 (≈ 39.3 µM) | 10 | 12.5 (≈ 39.3 µM) | 34 | 37.5 (≈ 118 µM) | 12.5 (≈ 39.3 µM) | 12.5 (≈ 39.3 µM) | 32 | 10 | 25 (≈ 78.7 µM) | 26 | 25 (≈ 78.7 µM) | 16 | 26
